Source: ChEMBL document CHEMBL1143299, “Synthesis and biological activity of novel shikonin analogues” (Bioorg Med Chem Lett, 2009)
pIC50: −log10 of the molar value. Active and inactive are the calls of the source. The rule behind the calls is not given here.

Tests used:
Assay type in all cases: functional, cell-based
HeLa = assay: Cytotoxicity agaisnt human HeLa cells by SRB assay
Summary of the method: (§1)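 IC50 from three independent experiments; growth inhibition read by SRB (adherent lines) or MTT (HL60, K562).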

HL-60 = assay: Cytotoxicity against human HL60 cells by MTT assay; summary of the method: as §1
MDA-MB-231 [1] = assay: Reduction of hypoxia-induced HIF1alpha accumulation in human MDA-MB-231 cells at 10 uM by Western blotting analysis
Summary of the method: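 MDA-MB-231 cells (5 × 10⁵) treated at 10 µM, held in hypoxia (1% O₂) for 10 h, then lysed in 1× SDS loading buffer (pH 6.8 Tris–HCl, DTT, SDS) and boiled. Equal lysate amounts run on 10% SDS–PAGE, transferred to nitrocellulose, probed for HIF-1α and β-actin with HRP secondary antibodies, detected by ECL. Representative of three independent experiments.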

KB = assay: Cytotoxicity agaisnt vincristine-resistant human KB cells by SRB assay; summary of the method: as §1
MDA-MB-231 [2] = assay: Cytotoxicity agaisnt human MDA-MB-231 cells by SRB assay; summary of the method: as §1
HCT-116 = assay: Cytotoxicity agaisnt human HCT116 cells by SRB assay; summary of the method: as §1
A549 = assay: Cytotoxicity agaisnt human A549 cells by SRB assay; summary of the method: as §1
[3] = Cytotoxicity agaisnt human Rh30 cells by SRB assay; conditions: SJRH30; summary of the method: as §1
[4] = Cytotoxicity agaisnt human KB-3-1 cells by SRB assay; summary of the method: as §1
HT-29 = assay: Cytotoxicity agaisnt human HT29 cells by SRB assay; summary of the method: as §1
K562 = assay: Cytotoxicity agaisnt human K562 cells by MTT assay; summary of the method: as §1

Row | SMILES | pIC50 (HeLa) | pIC50 (HL-60) | also measured
1 | Cc1ccccc1S(=O)(=O)NC(C1=CC(=O)c2c(O)ccc(O)c2C1=O)C(C)C (centres undefined) | 6.10 | 6.72 | –
2 | CC(=O)c1ccc(S(=O)(=O)NC(C)C2=CC(=O)c3c(O)ccc(O)c3C2=O)cc1 (centres undefined) | 5.24 | 6.59 | –
3 | COc1ccc(S(=O)(=O)NC(C)C2=CC(=O)c3c(O)ccc(O)c3C2=O)c(OC)c1 (centres undefined) | 4.71 | 6.30 | –
4 | CCOC(=O)c1ccc(S(=O)(=O)NC(C)C2=CC(=O)c3c(O)ccc(O)c3C2=O)cc1 (centres undefined) | 5.65 | 6.92 | –
5 | CC(NS(=O)(=O)c1ccccc1Br)C1=CC(=O)c2c(O)ccc(O)c2C1=O (centres undefined) | 5.21 | 6.92 | Activity (MDA-MB-231 [1]): Active
6 | COc1cc([C@@H]2c3cc4c(cc3[C@@H](O)[C@H]3COC(=O)[C@H]23)OCO4)cc(OC)c1O [4'-DEMETHYLEPIPODOPHYLLOTOXIN] | 6.01 | 6.09 | –
7 | CCOC(=O)c1ccc(S(=O)(=O)NC(C2=CC(=O)c3c(O)ccc(O)c3C2=O)C(C)C)cc1 (centres undefined) | 6.07 | 6.82 | pIC50 (KB): 4.88; pIC50 (MDA-MB-231 [2]): 5.33; pIC50 (HCT-116): 5.42; pIC50 (A549): 4.94; pIC50 [3]: 5.59; pIC50 [4]: 4.93; pIC50 (HT-29): 5.55; pIC50 (K562): 4.74
8 | CC(C)C(NS(=O)(=O)c1cccc(Br)c1)C1=CC(=O)c2c(O)ccc(O)c2C1=O (centres undefined) | 6.07 | 6.10 | –
9 | COc1ccc(S(=O)(=O)NC(C)C2=CC(=O)c3c(O)ccc(O)c3C2=O)cc1 (centres undefined) | 5.42 | 7.70 | –
10 | CC(C)=CC[C@@H](O)C1=CC(=O)c2c(O)ccc(O)c2C1=O [SHIKONIN] | 4.87 | 6.36 | Activity (MDA-MB-231 [1]): Active
11 | Cc1ccc(S(=O)(=O)NC(C)C2=CC(=O)c3c(O)ccc(O)c3C2=O)cc1 (centres undefined) | 5.27 | 7.52 | –
12 | CC(C)C(NS(=O)(=O)c1ccccc1Br)C1=CC(=O)c2c(O)ccc(O)c2C1=O (centres undefined) | 5.08 | 6.47 | –
13 | CC(NS(=O)(=O)c1ccc(Br)cc1)C1=CC(=O)c2c(O)ccc(O)c2C1=O (centres undefined) | 5.28 | 7.00 | –
14 | Cc1ccc(S(=O)(=O)NC(C2=CC(=O)c3c(O)ccc(O)c3C2=O)C(C)C)cc1 (centres undefined) | 5.31 | – | –
15 | CC(=O)c1ccc(S(=O)(=O)NC(C2=CC(=O)c3c(O)ccc(O)c3C2=O)C(C)C)cc1 (centres undefined) | 5.42 | 6.96 | –
16 | CC(C)C(NS(=O)(=O)c1ccc(Cl)cc1)C1=CC(=O)c2c(O)ccc(O)c2C1=O (centres undefined) | 5.06 | – | –
17 | Cc1ccccc1S(=O)(=O)NC(C)C1=CC(=O)c2c(O)ccc(O)c2C1=O (centres undefined) | 5.35 | 7.15 | Activity (MDA-MB-231 [1]): Active
18 | COc1ccc(S(=O)(=O)NC(C2=CC(=O)c3c(O)ccc(O)c3C2=O)C(C)C)c(OC)c1 (centres undefined) | 5.56 | 6.40 | –
19 | CC(NS(=O)(=O)c1ccc(Cl)cc1)C1=CC(=O)c2c(O)ccc(O)c2C1=O (centres undefined) | 6.09 | 6.60 | pIC50 (KB): 4.91; pIC50 (MDA-MB-231 [2]): 5.35; pIC50 (HCT-116): 5.49; pIC50 (A549): 5.08; pIC50 [3]: 5.72; pIC50 [4]: 5.16; pIC50 (HT-29): 5.89; pIC50 (K562): 4.70; Activity (MDA-MB-231 [1]): Active
20 | CC(C)C(NS(=O)(=O)c1ccc(Br)cc1)C1=CC(=O)c2c(O)ccc(O)c2C1=O (centres undefined) | 5.12 | – | –
21 | CC(NS(=O)(=O)c1ccc(F)cc1)C1=CC(=O)c2c(O)ccc(O)c2C1=O (centres undefined) | 5.19 | 7.05 | –
22 | CC(C)C(NS(=O)(=O)c1ccc(F)cc1)C1=CC(=O)c2c(O)ccc(O)c2C1=O (centres undefined) | 5.18 | – | –
23 | CC(NS(=O)(=O)c1cccc(Br)c1)C1=CC(=O)c2c(O)ccc(O)c2C1=O (centres undefined) | 5.20 | 6.80 | Activity (MDA-MB-231 [1]): Active
24 | COc1ccc(S(=O)(=O)NC(C2=CC(=O)c3c(O)ccc(O)c3C2=O)C(C)C)cc1 (centres undefined) | 5.05 | – | –
